Several values for one entry are separate records, joined by “and”; a condition that tells them apart may be missing. Equal entries are not always repeated.
Key:
[1] = system: Mus musculus; test: Compound was evaluated for the antitumor activity against L1210 leukemia in mice at 50 mg/kg dose; type: functional
How it was run: (§1)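 L1210 ascites leukemia serially passaged in CDF1 mice; 10^5 cells implanted ip. Compounds homogenized in drops of 20% aqueous Tween 80, brought to volume with isotonic saline, given ip as fine suspensions once daily for 6 consecutive days starting 24 h after implantation. Five mice per group; vehicle controls. Endpoint: % T/C = mean survival treated/control × 100; body-weight change tracked toxicity.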

[2] = species: Mus musculus; test: Compound was evaluated for the antineoplastic activity against L1210 leukemia in mice.; type: functional
How it was run: (§2)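 CDF1 mice, 10^5 L1210 ascites cells implanted ip (from 7-day donor tumors, saline-diluted). Dosed ip once daily for 6 days from 24 h post-implant, 50-150 mg/kg, as Tween 80/saline suspension. Five mice per group, vehicle-treated controls. Read-out: % T/C, mean survival of treated/control ×100.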

[3] = system: Mus musculus; test: Compound was evaluated for the antitumor activity as average change in body weight against L1210 leukemia in mice 100 mg/kg dose; type: functional
How it was run: (§3)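 CDF1 mice carrying ip L1210 ascites (10^5 cells), dosed ip daily for 6 consecutive days starting 24 h after implant, in Tween 80/isotonic saline suspension. Five mice per group. Toxicity taken as mean percent body weight change from start to end of therapy.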

[4] = system: Mus musculus; test: Compound was evaluated for the antitumor activity as average change in body weight against L1210 leukemia in mice 150 mg/kg dose; type: functional; how it was run: as §3
[5] = system: Mus musculus; test: Compound was evaluated for the antitumor activity as average change in body weight against L1210 leukemia in mice at 50 mg/kg dose; type: functional; how it was run: as §3
[6] = Compound was evaluated for relative alkylating activity
[7] = system: Mus musculus; test: (§4) Compound was evaluated for the antitumor activity against L1210 leukemia in mice at 100 mg/kg dose; type: functional; how it was run: as §2
[8] = system: Mus musculus; test: Compound was evaluated for the antitumor activity against L1210 leukemia in mice at 150 mg/kg dose; type: functional; how it was run: as §1
[9] = system: Mus musculus; test: Compound was evaluated for the antitumor activity as average change in body weight against L1210 leukemia in mice at 100 mg/kg dose; type: functional; how it was run: as §3
[10] = system: Mus musculus; test: Compound was evaluated for the antitumor activity as average change in body weight against L1210 leukemia in mice at 150 mg/kg dose; type: functional; how it was run: as §3
[11] = system: Mus musculus; test: as §4; type: functional; how it was run: as §1; remark: listed apart in the source

SMILES | T/C [1] [%] | Max T/C [2] [%] | Average change in weight [5] [%] | Relative activity [6] | Average change in weight [9] [%] | Average change in weight [10] [%] | further results
Cc1ccc(S(=O)(=O)N(C)NS(=O)(=O)c2ccccc2)cc1 | 162 | 162 | 2 | 112 |  |  | Average survival time [1]: 15 days; Average change in weight [3]: 5.4%; Average change in weight [4]: -1.7%
COc1ccc(S(=O)(=O)NN(C)S(=O)(=O)c2ccc(C)cc2)cc1 | 116 | 162 | 7.7 | 91 | 7.8 | 2.9 | T/C [7]: 162%; Average survival time ([1]; 50 mg/kg): 15 days and 13.2 days; T/C [8]: 143%
CN(NC(=O)c1ccccc1)C(=O)c1ccccc1 |  | 97 |  | 10 |  |  | 
Cc1ccc(S(=O)(=O)NN(C)S(=O)(=O)c2ccc(Cl)cc2)cc1 |  | 141 | 5.1 | 163 | 5.5 | -4.6 | Average survival time [11]: 13 days; Average survival time [8]: 10 days
COc1ccc(S(=O)(=O)N(C)NS(=O)(=O)c2ccc(C)cc2)cc1 |  | 113 | 12.6 | 85 | 14.8 | 9.8 | 
CN(NS(=O)(=O)c1ccc(Cl)cc1)S(=O)(=O)c1ccc(Cl)cc1 |  |  |  | 190 |  |  | 
Cc1ccc(S(=O)(=O)N(C)NS(=O)(=O)Cc2ccccc2)cc1 |  |  |  | 136 |  |  | 
Cc1ccc(S(=O)(=O)N(C)NS(=O)(=O)c2ccc(Cl)cc2)cc1 | 188 | 188 | 3.7 | 126 | 10 | 6 | T/C [8]: 121%
O=S(=O)(NNS(=O)(=O)c1ccccc1)c1ccccc1 |  |  |  | 0 |  |  | 
Cc1ccc(S(=O)(=O)NN(C)S(=O)(=O)c2ccc(C)cc2)cc1 |  |  |  | 100 |  |  | 

From ChEMBL document CHEMBL1123531, “1,2-bis(arylsulfonyl)hydrazines. 2. The influence of arylsulfonyl and aralkylsulfonyl substituents on antitumor and alkylating activity” (1986)
